Source: paper PMC3790647 (Clinical cancer research : an official journal of the …, 2013)
Marks after values point to notes of the source that are not given here.

Columns and labels:
histone H4 acetylation = assay: Histone H4 acetylation in PBMC by Western blotting; assay type: in vivo, human; details: 800 mg dose level
multiple myeloma cells = details: cited from earlier work
[1] = system: rodent and human cancer cell lines; details: large variety of cell lines; ref Investigator’s Brochure, version 5, 2010; cited from earlier work
[2] = Plasma pharmacokinetics of resminostat in patients; assay type: in vivo, human; details: for half-life / AUC / AUC(0-inf) / Tmax / Cmax: human, plasma
Summary of the method: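 Oral capsules (100–800 mg) were taken once daily within 30 min after a light meal with 240 ml water, with a 1 h post-dose fast on PK days. Day 1 blood was drawn pre-dose to 24 h (15 min–10 h series plus 24 h); days 5 and 47, pre-dose to 8 h. Samples (2 ml EDTA) were kept on ice, spun 10 min at 2700 × g at 4°C, and plasma stored at −80°C. Analysis used validated HPLC-MS/MS and non-compartmental (extravascular) analysis, with AUC0-∞, Cmax and t½ log-transformed.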

advanced solid tumors = assay: Tumor response by RECIST 1.0; assay type: in vivo, human
Summary of the method: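 Patients with at least one RECIST-measurable lesion and progressive disease at entry had CT and/or MRI every 8 weeks for up to 6 months of treatment, then every 12 weeks. Response was scored by RECIST 1.0. Dosing was oral once daily on days 1–5 every 14 days, 100–800 mg.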

## CN(C)Cc1ccc(S(=O)(=O)n2ccc(/C=C/C(=O)NO)c2)cc1 [resminostat]
Histone H4 acetylation
  Median increase of histone H4 acetylation level: 10 fold
Multiple myeloma cells
  Apoptosis signalling (Bim, Bax, Caspases 3, 8 and 9 up; Bcl-xL down): pro-apoptotic signals were seen
[1]
  Concentrations that inhibit proliferation: sub-to-low micromolar
[2]; all studied dose levels
  Change in AUC and Cmax between treatment days 1 and 5: no significant change
[2]; day 1, single dosing, all doses
  Time at which peak plasma concentration Cmax was attained, median value: 2 h
[2]; day 1, single oral administration, 100 mg, N=3, geometric mean (68% range), free-base
  Clearance: 80900 (51600, 127000) mL/h
[2]; day 1, single oral administration, 200 mg, N=3, geometric mean (68% range), free-base
  Clearance: 53800 (45000, 64300) mL/h
[2]; day 1, single oral administration, 400 mg, N=3, geometric mean (68% range), free-base
  Clearance: 52500 (50600, 54400) mL/h
[2]; day 1, single oral administration, 600 mg, N=3, geometric mean (68% range), free-base
  Clearance: 41400 (32200, 53300) mL/h
[2]; day 1, single oral administration, 800 mg, N=7, geometric mean (68% range), free-base
  Clearance: 37700 (29500, 48200) mL/h
[2]; day 5, multiple oral administration, 100 mg, N=3, geometric mean (68% range), free-base
  Clearance: 75100 (51000, 110000) mL/h
[2]; day 5, multiple oral administration, 200 mg, N=3, geometric mean (68% range), free-base
  Clearance: 59500 (45500, 77800) mL/h
[2]; day 5, multiple oral administration, 400 mg, N=3, geometric mean (68% range), free-base
  Clearance: 49300 (39900, 61000) mL/h
[2]; day 5, multiple oral administration, 600 mg, n = 2, geometric mean (68% range), free-base
  Clearance: 31100 (27100, 35600)^b mL/h
[2]; day 5, multiple oral administration, 800 mg, N=6, geometric mean (68% range), free-base
  Clearance: 41200 (29900, 56800) mL/h
[2]; oral, Terminal plasma elimination half-life, range, day 1, all doses
  half-life: 141 to 265 min
[2]; po, 100 mg
  AUC: 1330 ng·h/mL
  AUC(0-inf): 1240 ng·h/mL
  Tmax: 2 h
[2]; po, 100 mg, day 1, single oral administration, 100 mg, N=3, geometric mean (68% range), free-base
  Cmax: 487 ng/mL
[2]; po, 100 mg, day 5, multiple oral administration, 100 mg, N=3, geometric mean (68% range), free-base
  Cmax: 373 ng/mL
[2]; po, 100 mg, Half-life, day 1, single oral administration, 100 mg, N=3, geometric mean (68% range), free-base
  half-life: 226 min
[2]; po, 200 mg
  AUC: 3360 ng·h/mL
  AUC(0-inf): 3720 ng·h/mL
  Tmax: 2 h
[2]; po, 200 mg, day 1, single oral administration, 200 mg, N=3, geometric mean (68% range), free-base
  Cmax: 1470 ng/mL
[2]; po, 200 mg, day 5, multiple oral administration, 200 mg, N=3, geometric mean (68% range), free-base
  Cmax: 1060 ng/mL
[2]; po, 200 mg, Half-life, day 1, single oral administration, 200 mg, N=3, geometric mean (68% range), free-base
  half-life: 187 min
[2]; po, 400 mg
  AUC: 8110 ng·h/mL
  AUC(0-inf): 7630 ng·h/mL
  Tmax: 2.5 h
[2]; po, 400 mg, day 1, single oral administration, 400 mg, N=3, geometric mean (68% range), free-base
  Cmax: 2160 ng/mL
[2]; po, 400 mg, day 5, multiple oral administration, 400 mg, N=3, geometric mean (68% range), free-base
  Cmax: 2270 ng/mL
[2]; po, 400 mg, Half-life, day 1, single oral administration, 400 mg, N=3, geometric mean (68% range), free-base
  half-life: 206 min
[2]; po, 600 mg
  AUC: 19300 ng·h/mL
  AUC(0-inf): 14500 ng·h/mL
  Tmax: 2.5 h
[2]; po, 600 mg, day 1, single oral administration, 600 mg, N=3, geometric mean (68% range), free-base
  Cmax: 4100 ng/mL
[2]; po, 600 mg, day 5, multiple oral administration, 600 mg, N=3, geometric mean (68% range), free-base
  Cmax: 3000 ng/mL
[2]; po, 600 mg, Half-life, day 1, single oral administration, 600 mg, N=3, geometric mean (68% range), free-base
  half-life: 170 min
[2]; po, 800 mg
  AUC: 19400 ng·h/mL
  AUC(0-inf): 21200 ng·h/mL
  Tmax: 1.75 h
[2]; po, 800 mg, day 1, single oral administration, 800 mg, N=7, geometric mean (68% range), free-base
  Cmax: 4970 ng/mL
[2]; po, 800 mg, day 5, multiple oral administration, 800 mg, N=6, geometric mean (68% range), free-base
  Cmax: 4510 ng/mL
[2]; po, 800 mg, Half-life, day 1, single oral administration, 800 mg, N=7, geometric mean (68% range), free-base
  half-life: 169 min
[2]; patients, oral capsules
  Oral bioavailability (judged from plasma exposure): good oral bioavailability
Advanced solid tumors; 600 mg dose group
  Patients who achieved SD: Three of 3
Advanced solid tumors; all dose levels, 95% CI: 34–80
  Patients with stable disease (SD) lasting >8 weeks: 58%
Advanced solid tumors; one patient with metastatic thymoma
  Reduction in the sum of the longest diameters of tumor target lesions: 27%
Advanced solid tumors; patient with liposarcoma, 31 cycles
  Time on study with SD: 14.2 months
